# From ChEMBL document CHEMBL1933006, “Mechanistic analysis of muraymycin analogues: a guide to the design of MraY inhibitors” (J Med Chem, 2011)
# Tests used:
# Type in all cases: functional
# Staphylococcus aureus [1] = experiment: Antibacterial activity against methicillin-sensitive […] Staphylococcus aureus ATCC 29213 after 20 hrs by broth microdilution method; conditions: ATCC 29213, 20 h
# Procedure, shortened: (§1)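 NCCLS broth microdilution in cation-adjusted Mueller–Hinton broth. Serial 2-fold compound dilutions were inoculated with 5 × 10⁴ CFU per 0.1 mL and incubated at 35 °C for 20 h before scoring the MIC.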
# Enterococcus faecalis [2] = experiment: Antibacterial activity against vancomycin-resistant Enterococcus faecalis SR7914 after 20 hrs by broth microdilution method; conditions: SR7914, 20 h; procedure, shortened: as §1
# Staphylococcus aureus [3] = experiment: Antibacterial activity against methicillin-resistant Staphylococcus aureus isolate SR3637 after 20 hrs by broth microdilution method; conditions: isolate SR3637, 20 h; procedure, shortened: as §1
# Enterococcus faecalis [4] = experiment: Antibacterial activity against Enterococcus faecalis ATCC 29212 after 20 hrs by broth microdilution method; conditions: ATCC 29212, 20 h; procedure, shortened: as §1
# Enterococcus faecium [5] = experiment: Antibacterial activity against vancomycin-resistant Enterococcus faecium SR7917 after 20 hrs by broth microdilution method; conditions: SR7917, 20 h; procedure, shortened: as §1
# Enterococcus faecium [6] = experiment: Antibacterial activity against Enterococcus faecium ATCC 19434 after 20 hrs by broth microdilution method; conditions: ATCC 19434, 20 h; procedure, shortened: as §1
SMILES,MIC (Staphylococcus aureus [1]),MIC (Enterococcus faecalis [2]),MIC (Staphylococcus aureus [3]),MIC (Enterococcus faecalis [4]),MIC (Enterococcus faecium [5]),MIC (Enterococcus faecium [6])
CCCCCCCCCCCCCCC[C@H](NC(=O)[C@H](CCCNC(=N)N)NC(=O)N[C@H](C(=O)O)C(C)C)C(=O)NCCCN[C@H](C(=O)O)[C@H](O[C@@H]1O[C@H](CN)[C@@H](O)[C@H]1O)[C@H]1O[C@@H](n2ccc(=O)[nH]c2=O)[C@H](O)[C@@H]1O,2 µg/mL,2 µg/mL,2 µg/mL,2 µg/mL,1 µg/mL,–
CCCCCCCCCCCCCCC[C@H](NC(=O)[C@@H](N)[C@@H]1CCNC(=N)N1)C(=O)NCCCN[C@H](C(=O)O)[C@H](O[C@@H]1O[C@H](CN)[C@@H](O)[C@H]1O)[C@H]1O[C@@H](n2ccc(=O)[nH]c2=O)[C@H](O)[C@@H]1O,8 µg/mL,4 µg/mL,8 µg/mL,4 µg/mL,8 µg/mL,–
CCCCCCCCCCCCCCC[C@H](NC(=O)[C@@H](N)CCCSC)C(=O)NCCCN[C@H](C(=O)O)[C@H](O[C@@H]1O[C@H](CN)[C@@H](O)[C@H]1O)[C@H]1O[C@@H](n2ccc(=O)[nH]c2=O)[C@H](O)[C@@H]1O,8 µg/mL,4 µg/mL,8 µg/mL,4 µg/mL,8 µg/mL,–
CCCCCCCCCCCCCCC[C@H](NC(=O)[C@@H](NC(=O)N[C@H](C(=O)O)C(C)C)[C@H]1CCNC(=N)N1)C(=O)NCCCN[C@H](C(=O)O)[C@H](O[C@@H]1O[C@H](CN)[C@@H](O)[C@H]1O)[C@H]1O[C@@H](n2ccc(=O)[nH]c2=O)[C@H](O)[C@@H]1O,2 µg/mL,4 µg/mL,2 µg/mL,2 µg/mL,2 µg/mL,–
CCCCCCCCCCCCCCC[C@H](NC(=O)[C@@H](N)CCCNC(=N)N)C(=O)NCCCN[C@H](C(=O)O)[C@H](O[C@@H]1O[C@H](CN)[C@@H](O)[C@H]1O)[C@H]1O[C@@H](n2ccc(=O)[nH]c2=O)[C@H](O)[C@@H]1O,4 µg/mL,4 µg/mL,4 µg/mL,4 µg/mL,4 µg/mL,–
CC(C)[C@H](NC(=O)N[C@H](C(=O)N[C@H](CCCCCCCc1ccc(-c2ccccc2)cc1)C(=O)NCCCN[C@H](C(=O)O)[C@H](O[C@@H]1O[C@H](CN)[C@@H](O)[C@H]1O)[C@H]1O[C@@H](n2ccc(=O)[nH]c2=O)[C@H](O)[C@@H]1O)[C@@H]1CCNC(=N)N1)C(=O)O,8 µg/mL,16 µg/mL,16 µg/mL,8 µg/mL,4 µg/mL,4 µg/mL
CCCCCCCCCCCCCCC[C@@H](NC(=O)[C@@H](NC(=O)N[C@H](C(=O)O)C(C)C)[C@H]1CCNC(=N)N1)C(=O)NCCCN[C@H](C(=O)O)[C@H](O[C@@H]1O[C@H](CN)[C@@H](O)[C@H]1O)[C@H]1O[C@@H](n2ccc(=O)[nH]c2=O)[C@H](O)[C@@H]1O,4 µg/mL,4 µg/mL,2 µg/mL,2 µg/mL,4 µg/mL,–
CCCCCCCCCCCCCCC[C@H](NC(=O)[C@@H](N)CCCN)C(=O)NCCCN[C@H](C(=O)O)[C@H](O[C@@H]1O[C@H](CN)[C@@H](O)[C@H]1O)[C@H]1O[C@@H](n2ccc(=O)[nH]c2=O)[C@H](O)[C@@H]1O,4 µg/mL,4 µg/mL,4 µg/mL,4 µg/mL,8 µg/mL,–
CN[C@H](CC(C)C)C(=O)N[C@H]1C(=O)N[C@@H](CC(N)=O)C(=O)N[C@H]2C(=O)N[C@H]3C(=O)N[C@H](C(=O)N[C@H](C(=O)O)c4cc(O)cc(O)c4-c4cc3ccc4O)[C@H](O)c3ccc(c(Cl)c3)Oc3cc2cc(c3O[C@@H]2O[C@H](CO)[C@@H](O)[C@H](O)[C@H]2O[C@H]2C[C@](C)(N)[C@H](O)[C@H](C)O2)Oc2ccc(cc2Cl)[C@H]1O [VANCOMYCIN],–,> 64 µg/mL,–,1 µg/mL,> 64 µg/mL,–
